{"source": "paper PMC9053608", "about": "(RSC Advances, 2020)", "key": {"[1]": {"tested_on": "E. coli ATCC 25922", "assay": "Antibacterial activity, microdilution assay", "assay_type": "cell-based", "conditions": "microdilution (CLSI), 96-well, 24 h at 37 °C, absorbance 620 nm, n = 2", "summary_of_the_method": "(§1)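 MIC by CLSI broth microdilution. Peptide solutions at 200, 100, 50, 25, 12.5 and 6.2 μg mL−1 were mixed 9:1 with bacterial inoculum (5 × 10^6 CFU mL−1). Plates were incubated 24 h at 37 °C and read at A620. […] Duplicate runs (n = 2).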"}, "[2]": {"tested_on": "S. aureus ATCC 25923", "assay": "Antibacterial activity, microdilution assay", "assay_type": "cell-based", "conditions": "microdilution (CLSI), 96-well, 24 h at 37 °C, absorbance 620 nm, n = 2", "summary_of_the_method": "as §1"}, "[3]": {"tested_on": "breast cancer cell line MDA-MB-468", "assay": "MTT cytotoxicity assay", "assay_type": "cell-based, human", "conditions": "37 °C, 5% FBS, mean ± SD (n = 3); for Cellular Viability (%), MDA-MB-468 cells, 2 h: peptide 200 μg mL−1, 2 h; for Cellular Viability (%), MDA-MB-468 cells, 24 h: peptide 200 μg mL−1, 24 h; for Cellular Viability (%), MDA-MB-468 cells, 48 h: peptide 200 μg mL−1, 48 h", "summary_of_the_method": "(§2)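 Cells (1 × 10^4 per well) adhered for 14 h at 37 °C in humidified 5% CO2. Medium was then replaced with equal volumes of supplemented RPMI (10%) and peptide solution (200–6.25 μg mL−1), giving 5% final FBS. After 2, 24 or 48 h, MTT (5 mg mL−1 stock) was added for 4 h at 37 °C. Formazan was dissolved in DMSO and read at A570; mean ± S.D., n = 3.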"}, "[4]": {"tested_on": "young human fibroblast primary cell culture", "assay": "MTT cytotoxicity assay", "assay_type": "cell-based", "conditions": "37 °C, 5% FBS, mean ± SD (n = 3); for Cellular Viability (%), Fibroblast cells, 2 h: peptide 200 μg mL−1, 2 h; for Cellular Viability (%), Fibroblast cells, 24 h: peptide 200 μg mL−1, 24 h; for Cellular Viability (%), Fibroblast cells, 48 h: peptide 200 μg mL−1, 48 h", "summary_of_the_method": "as §2"}, "[5]": {"tested_on": "MDA-MB-468 cells", "assay": "Morphologic changes by phase-contrast microscopy", "assay_type": "cell-based, human", "conditions": "phase-contrast microscopy 20×, peptide at 134,61 μM, 24 h", "summary_of_the_method": "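MDA-MB-468 cells (ATCC HTB-132), 1 × 10^4 per well, were allowed to adhere for 14 h at 37 °C in 5% CO2. Medium was then replaced with supplemented RPMI plus test compound, giving 5% FBS final. Plates were incubated at 37 °C in 5% CO2, and cells were photographed before MTT addition. Untreated cells were recorded alongside.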"}}, "note": "Marks after values point to notes of the source that are not given here. Ends that are not written are not given here.", "data": [{"substance": "RAQWRWQWR-NH2 [Peptide A2]", "values": [{"measurement": "MIC, E. coli ATCC 25922", "setting": "[1]", "result": 146, "unit": "µM"}, {"measurement": "MIC, S. aureus ATCC 25923", "setting": "[2]", "result": 146, "unit": "µM"}, {"measurement": "Cellular Viability (%), MDA-MB-468 cells, 2 h", "setting": "[3]", "result": "62 ± 4", "unit": "%"}, {"measurement": "Cellular Viability (%), MDA-MB-468 cells, 24 h", "setting": "[3]", "result": "63 ± 4", "unit": "%"}, {"measurement": "Cellular Viability (%), MDA-MB-468 cells, 48 h", "setting": "[3]", "result": "58 ± 6", "unit": "%"}, {"measurement": "Cellular Viability (%), Fibroblast cells, 2 h", "setting": "[4]", "result": "100 ± 2 ^a %"}, {"measurement": "Cellular Viability (%), Fibroblast cells, 24 h", "setting": "[4]", "result": "94 ± 2 ^a %"}, {"measurement": "Cellular Viability (%), Fibroblast cells, 48 h", "setting": "[4]", "result": "87 ± 2 ^a %"}, {"measurement": "morphological changes in MDA-MB-468 cells", "setting": "[5]", "result": "significant morphological changes associated with the cytotoxic effect were not observed"}]}, {"substance": "RWQWAWQWR-NH2 [Peptide A5]", "values": [{"measurement": "MIC, S. aureus ATCC 25923", "setting": "[2]", "result": 143, "unit": "µM"}, {"measurement": "Cellular Viability (%), MDA-MB-468 cells, 2 h", "setting": "[3]", "result": "71 ± 8", "unit": "%"}, {"measurement": "Cellular Viability (%), MDA-MB-468 cells, 24 h", "setting": "[3]", "result": "62 ± 7", "unit": "%"}, {"measurement": "Cellular Viability (%), MDA-MB-468 cells, 48 h", "setting": "[3]", "result": "64 ± 4", "unit": "%"}, {"measurement": "Cellular Viability (%), Fibroblast cells, 2 h", "setting": "[4]", "result": "99 ± 1 ^a %"}, {"measurement": "Cellular Viability (%), Fibroblast cells, 24 h", "setting": "[4]", "result": "81 ± 1 ^b %"}, {"measurement": "Cellular Viability (%), Fibroblast cells, 48 h", "setting": "[4]", "result": "82 ± 1 ^a %"}, {"measurement": "morphological changes in MDA-MB-468 cells", "setting": "[5]", "result": "morphological changes were observed, acquiring rounded forms"}]}, {"substance": "RWQWRAQWR-NH2 [Peptide A6]", "values": [{"measurement": "MIC, E. coli ATCC 25922", "setting": "[1]", "result": 37, "unit": "µM"}, {"measurement": "Cellular Viability (%), MDA-MB-468 cells, 2 h", "setting": "[3]", "result": "55 ± 6", "unit": "%"}, {"measurement": "Cellular Viability (%), MDA-MB-468 cells, 24 h", "setting": "[3]", "result": "49 ± 5", "unit": "%"}, {"measurement": "Cellular Viability (%), MDA-MB-468 cells, 48 h", "setting": "[3]", "result": "52 ± 5", "unit": "%"}, {"measurement": "Cellular Viability (%), Fibroblast cells, 2 h", "setting": "[4]", "result": "100 ± 2 ^a %"}, {"measurement": "Cellular Viability (%), Fibroblast cells, 24 h", "setting": "[4]", "result": "88 ± 2 ^a %"}, {"measurement": "Cellular Viability (%), Fibroblast cells, 48 h", "setting": "[4]", "result": "79 ± 4 ^a %"}, {"measurement": "morphological changes in MDA-MB-468 cells", "setting": "[5]", "result": "significant morphological changes associated with the cytotoxic effect were not observed"}]}, {"substance": "RWQWRWAWR-NH2 [Peptide A7]", "values": [{"measurement": "MIC, E. coli ATCC 25922", "setting": "[1]", "result": 18, "unit": "µM"}, {"measurement": "MIC, S. aureus ATCC 25923", "setting": "[2]", "result": 140, "unit": "µM"}, {"measurement": "Cellular Viability (%), MDA-MB-468 cells, 2 h", "setting": "[3]", "result": "59 ± 6", "unit": "%"}, {"measurement": "Cellular Viability (%), MDA-MB-468 cells, 24 h", "setting": "[3]", "result": "57 ± 3", "unit": "%"}, {"measurement": "Cellular Viability (%), MDA-MB-468 cells, 48 h", "setting": "[3]", "result": "56 ± 1", "unit": "%"}, {"measurement": "Cellular Viability (%), Fibroblast cells, 2 h", "setting": "[4]", "result": "96 ± 5 ^a %"}, {"measurement": "Cellular Viability (%), Fibroblast cells, 24 h", "setting": "[4]", "result": "100 ± 1 ^a %"}, {"measurement": "Cellular Viability (%), Fibroblast cells, 48 h", "setting": "[4]", "result": "79 ± 5 ^a %"}, {"measurement": "morphological changes in MDA-MB-468 cells", "setting": "[5]", "result": "morphological changes were observed, acquiring rounded forms"}]}, {"substance": "RWQWRWQAR-NH2 [Peptide A8]", "values": [{"measurement": "MIC, E. coli ATCC 25922", "setting": "[1]", "result": 37, "unit": "µM"}, {"measurement": "MIC, S. aureus ATCC 25923", "setting": "[2]", "result": 146, "unit": "µM"}, {"measurement": "Cellular Viability (%), MDA-MB-468 cells, 2 h", "setting": "[3]", "result": "69 ± 5", "unit": "%"}, {"measurement": "Cellular Viability (%), MDA-MB-468 cells, 24 h", "setting": "[3]", "result": "62 ± 5", "unit": "%"}, {"measurement": "Cellular Viability (%), MDA-MB-468 cells, 48 h", "setting": "[3]", "result": "61 ± 6", "unit": "%"}, {"measurement": "Cellular Viability (%), Fibroblast cells, 2 h", "setting": "[4]", "result": "100 ± 1 ^a %"}, {"measurement": "Cellular Viability (%), Fibroblast cells, 24 h", "setting": "[4]", "result": "94 ± 1 ^a %"}, {"measurement": "Cellular Viability (%), Fibroblast cells, 48 h", "setting": "[4]", "result": "85 ± 4 ^a %"}, {"measurement": "morphological changes in MDA-MB-468 cells", "setting": "[5]", "result": "significant morphological changes associated with the cytotoxic effect were not observed"}]}, {"substance": "RWQWRWQWA-NH2 [Peptide A9]", "values": [{"measurement": "MIC, E. coli ATCC 25922", "setting": "[1]", "result": 143, "unit": "µM"}, {"measurement": "MIC, S. aureus ATCC 25923", "setting": "[2]", "result": 143, "unit": "µM"}, {"measurement": "Cellular Viability (%), MDA-MB-468 cells, 2 h", "setting": "[3]", "result": "64 ± 7", "unit": "%"}, {"measurement": "Cellular Viability (%), MDA-MB-468 cells, 24 h", "setting": "[3]", "result": "55 ± 6", "unit": "%"}, {"measurement": "Cellular Viability (%), MDA-MB-468 cells, 48 h", "setting": "[3]", "result": "65 ± 7", "unit": "%"}, {"measurement": "Cellular Viability (%), Fibroblast cells, 2 h", "setting": "[4]", "result": "100 ± 4 ^a %"}, {"measurement": "Cellular Viability (%), Fibroblast cells, 24 h", "setting": "[4]", "result": "98 ± 3 ^a %"}, {"measurement": "Cellular Viability (%), Fibroblast cells, 48 h", "setting": "[4]", "result": "100 ± 3 ^a %"}]}]}
